Source: ChEMBL document CHEMBL1124161, “4-Hydroxy-3-quinolinecarboxamides with antiarthritic and analgesic activities” (J Med Chem, 1988)
Calls of active or inactive are those of the source. No cut-off for these calls is given here.

Columns and labels:
[1] = test system: Mus musculus; experiment: Analgesic activity against acetic acid induced writhing test in mouse after peroral administration; format: functional
[2] = test system: Rattus norvegicus; experiment: Anti-arthritis activity against adjuvant-induced arthritis in rats after peroral administration; format: functional
Procedure, shortened: (§1)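 Groups of five male Lewis rats, 40–50 days old, given intraplantar injection in right hind paw of 0.6 mg Mycobacterium butyricum in 0.1 mL Bayol 55. Drug given in food from adjuvant day to day 17. Injected and noninjected hind paw volumes measured day 17 against normal controls. ED50 by least-squares curve fitting or Litchfield–Wilcoxon probit.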

[3] = test system: Rattus norvegicus; experiment: Antiinflammatory activity against carrageenan-induced foot edema in rat after peroral administration at 25 mg/kg; IA=Inactive; format: functional, organism-based; design: dose 25 mg/kg
[4] = organism: Rattus norvegicus; experiment: Antiarthritis activity against adjuvant-induced arthritis in rats; format: functional; procedure, shortened: as §1
[5] = Mus musculus, po, read-out: ED50
[6] = Rattus norvegicus, po, read-out: ED50

Compound | ED50 [1, 5] | other results
COc1ccc2nc(C(F)(F)F)c(C(=O)Nc3nccs3)c(O)c2c1 | 30 mg/kg | 
O=C(Nc1ccccn1)c1c(C(F)(F)F)nc2c(C(F)(F)F)cccc2c1O | > 20 mg/kg | 
CCc1nc2c(C(F)(F)F)cccc2c(O)c1C(=O)Nc1cc(C)on1 | > 50 mg/kg | 
O=C(Nc1nccs1)c1c(C(F)(F)F)nc2cc(C(F)(F)F)ccc2c1O | 5 mg/kg | 
CCC(O)c1nc2c(C(F)(F)F)cccc2c(O)c1C(=O)Nc1nccs1 (stereo in doubt; 90) |  | ED50 [2]: >5 mg/kg; ED50 [1]: >20 mg/kg
O=C(Nc1nccs1)c1c(C(F)F)nc2c(C(F)(F)F)cccc2c1O | 5 mg/kg | 
CC(C)c1nc2c(C(F)(F)F)cccc2c(O)c1C(=O)Nc1nccs1 | 5 mg/kg | 
CCC(O)c1nc2c(C(F)(F)F)cccc2c(O)c1C(=O)Nc1ccccn1 (centres undefined) | 20 mg/kg | ED50 [2, 6]: ≥ 15 mg/kg
O=C(Nc1nccs1)c1c(C(F)(F)F)nc2c(Cl)ccc(C(F)(F)F)c2c1O | > 50 mg/kg | 
CC(C)Cc1nc2c(C(F)(F)F)cccc2c(O)c1C(=O)Nc1nccs1 | 30 mg/kg | 
O=C(Nc1nccs1)c1c(C(F)(F)F)nc2ccccc2c1O | 8 mg/kg | 
O=C(Nc1nc2ccccc2s1)c1c(C(Cl)Cl)nc2c(C(F)(F)F)cccc2c1O | > 25 mg/kg | ED50 [3]: inactive
CC(O)c1nc2c(C(F)(F)F)cccc2c(O)c1C(=O)Nc1nccs1 (centres undefined) | 1.2 mg/kg | ED50 [4]: ≥ 5 mg/kg
O=C(Nc1nccs1)c1cnc2c(OC(F)(F)F)cccc2c1O | > 50 mg/kg | 
O=C(Nc1nccs1)c1cnc2c(SC(F)(F)F)cccc2c1O | > 50 mg/kg | 
CCC(=O)OC(CC)c1nc2c(C(F)(F)F)cccc2c(O)c1C(=O)Nc1nccs1 (stereo in doubt; 104) |  | ED50 [2]: 0.6 mg/kg; ED50 [1]: 15 mg/kg
CCCc1nc2c(C(F)(F)F)cccc2c(O)c1C(=O)Nc1nccs1 | 15 mg/kg | 
O=C(Nc1nccs1)c1cnc2c(Cl)cccc2c1O | 100 mg/kg | 
O=C(Nc1nccs1)c1cnc2ccc(C(F)(F)F)cc2c1O | 40 mg/kg | 
CCCC(=O)OC(CC)c1nc2c(C(F)(F)F)cccc2c(O)c1C(=O)Nc1nccs1 (centres undefined) | 4 mg/kg | ED50 [2, 6]: 1.3 mg/kg
Cn1ccnc1NC(=O)c1cnc2c(C(F)(F)F)cccc2c1O | 16 mg/kg | 
O=C(Nc1nccs1)c1cnc2ccccc2c1O | > 10 mg/kg | 
O=C(Nc1ncco1)c1c(C(F)(F)F)nc2c(C(F)(F)F)cccc2c1O | > 100 mg/kg | 
Cn1ccnc1NC(=O)c1c(C(Cl)Cl)nc2c(C(F)(F)F)cccc2c1O | > 25 mg/kg | ED50 [3]: inactive
O=C(Nc1nccs1)c1c(C(F)(F)F)nc2ccc(C(F)(F)F)cc2c1O | 100 mg/kg | 
O=C(Nc1nccs1)c1c(C(Cl)Cl)nc2c(Cl)cccc2c1O | 25 mg/kg | ED50 [3]: inactive
O=C(NC1CCCCC1)c1cnc2c(C(F)(F)F)cccc2c1O | > 50 mg/kg | 

Compound | ED50 [1, 5] | other results
O=C(Nc1nccs1)c1c(C(F)(F)F)nc2ccc(Cl)cc2c1O | > 25 mg/kg | 
CCC(=O)OC(CC)c1nc2c(C(F)(F)F)cccc2c(O)c1C(=O)Nc1nccs1 (stereo in doubt; 103) |  | ED50 [2]: >5 mg/kg; ED50 [1]: >50 mg/kg
O=C(Nc1nccs1)c1cnc2cc(C(F)(F)F)ccc2c1O | 100 mg/kg | 
CC(=O)OC(c1nc2c(C(F)(F)F)cccc2c(O)c1C(=O)Nc1nccs1)C(C)C (centres undefined) | > 100 mg/kg | ED50 [2, 6]: ≥ 5 mg/kg
CCc1nc2c(C(F)(F)F)cccc2c(O)c1C(=O)Nc1nccn1C | 50 mg/kg | 
CCCC(O)c1nc2c(C(F)(F)F)cccc2c(O)c1C(=O)Nc1nccs1 (centres undefined) | 20 mg/kg | ED50 [4]: ≥ 20 mg/kg
O=C(NC1=NCCS1)c1cnc2c(C(F)(F)F)cccc2c1O | 15 mg/kg | 
Cc1cc(NC(=O)c2c(C(F)(F)F)nc3c(C(F)(F)F)cccc3c2O)no1 | > 50 mg/kg | 
O=C(Nc1nccs1)c1c(C(F)(F)F)nc2c(SC(F)(F)F)cccc2c1O | 4 mg/kg | 
O=C(Nc1nccs1)c1c(C(F)(F)C(F)(F)F)nc2c(C(F)(F)F)cccc2c1O | 20 mg/kg | 
CCc1nc2c(C(F)(F)F)cccc2c(O)c1C(=O)Nc1nccs1 | 3 mg/kg | 
O=C(Nc1ncccn1)c1cnc2c(C(F)(F)F)cccc2c1O | 50 mg/kg | 
CC(C)[C@H](N)c1nc2c(C(F)(F)F)cccc2c(O)c1C(=O)Nc1nccs1 | > 100 mg/kg | ED50 [2, 6]: ≥ 5 mg/kg
O=C(Nc1nccs1)c1c(CCl)nc2c(C(F)(F)F)cccc2c1O | 25 mg/kg | ED50 [3]: inactive
CCC(OC(=O)c1ccccc1)c1nc2c(C(F)(F)F)cccc2c(O)c1C(=O)Nc1nccs1 (centres undefined) | > 100 mg/kg | ED50 [2, 6]: > 5 mg/kg
O=C(Nc1nccs1)c1c(C(F)(F)F)nc2c([S+]([O-])C(F)(F)F)cccc2c1O (centres undefined) | 20 mg/kg | 
O=C(Nc1nccs1)c1c(C(Cl)Cl)nc2ccc(Cl)cc2c1O | 25 mg/kg | 
O=C(Nc1ccccn1)c1c(C(Cl)Cl)nc2c(C(F)(F)F)cccc2c1O | 20 mg/kg | 
CCC(OC(=O)c1cccnc1)c1nc2c(C(F)(F)F)cccc2c(O)c1C(=O)Nc1nccs1 (centres undefined) | > 20 mg/kg | ED50 [2, 6]: > 1 mg/kg
CCc1nc2c(C(F)(F)F)cccc2c(O)c1C(=O)Nc1ccccn1 | 18 mg/kg | 
CC(C)C(O)c1nc2c(C(F)(F)F)cccc2c(O)c1C(=O)Nc1nccs1 (centres undefined) | 20 mg/kg | ED50 [4]: 0.4 mg/kg
COc1cccc2c(O)c(C(=O)Nc3nccs3)cnc12 | > 50 mg/kg | 
CC(C)c1ccc2ncc(C(=O)Nc3nccs3)c(O)c2c1 | 25 mg/kg | 
O=C(Nc1nccs1)c1c(C(Cl)Cl)nc2c(F)cccc2c1O | 25 mg/kg | ED50 [3]: inactive
Cn1nccc1NC(=O)c1cnc2c(C(F)(F)F)cccc2c1O | 50 mg/kg | 
Cc1nc2c(C(F)(F)F)cccc2c(O)c1C(=O)Nc1ccccn1 | 5 mg/kg | 
CCc1nc2c(C(F)(F)F)cccc2c(O)c1C(=O)Nc1ncco1 | 15 mg/kg | 

Compound | ED50 [1, 5] | other results
O=C(Nc1ncc[nH]1)c1cnc2c(C(F)(F)F)cccc2c1O | 18 mg/kg | 
O=C(Nc1ncco1)c1cnc2c(C(F)(F)F)cccc2c1O | > 100 mg/kg | 
CC[C@H](NC(C)=O)c1nc2c(C(F)(F)F)cccc2c(O)c1C(=O)Nc1nccs1 | 5 mg/kg | ED50 [2, 6]: 1.5 mg/kg
O=C(Nc1ccccn1)c1cnc2c(C(F)(F)F)cccc2c1O | > 50 mg/kg | 
CC(Cl)c1nc2c(C(F)(F)F)cccc2c(O)c1C(=O)Nc1nccs1 (centres undefined) |  | ED50 ([1]; read-out: ED50): 25 mg/kg
CC(O)c1nc2c(C(F)(F)F)cccc2c(O)c1C(=O)Nc1ccccn1 (centres undefined) | > 50 mg/kg | 
CC(C)C(O)c1nc2c(C(F)(F)F)cccc2c(O)c1C(=O)Nc1ccccn1 (centres undefined) | > 50 mg/kg | ED50 [2, 6]: 5 mg/kg
CC(O)c1nc2ccccc2c(O)c1C(=O)Nc1nccs1 (centres undefined) | > 100 mg/kg | ED50 [2, 6]: > 5 mg/kg
O=C(Nn1ccnn1)c1cnc2c(C(F)(F)F)cccc2c1O | > 50 mg/kg | 
O=C(Nc1nccs1)c1c(C(F)(F)F)nc2cc(Cl)ccc2c1O | > 25 mg/kg | 
O=C(Nc1nccs1)c1cnc2ccc(Cl)cc2c1O | 50 mg/kg | 
CC(C)(C)c1nc2c(C(F)(F)F)cccc2c(O)c1C(=O)Nc1nccs1 | > 100 mg/kg | 
O=C(Nc1nccs1)c1c(C(Cl)Cl)nc2ccccc2c1O | > 25 mg/kg | 
O=C(Nc1ccccc1)c1cnc2c(C(F)(F)F)cccc2c1O | > 50 mg/kg | 
O=C(Nc1nccs1)c1c(C(F)(F)F)nc2c(Cl)cccc2c1O | 2 mg/kg | 
CCC(OC(=O)/C=C/c1ccccc1)c1nc2c(C(F)(F)F)cccc2c(O)c1C(=O)Nc1nccs1 (centres undefined) | > 100 mg/kg | ED50 [2, 6]: 10 mg/kg
O=C(Nc1nccs1)c1c(C(F)(F)F)nc2cccc(C(F)(F)F)c2c1O | 20 mg/kg | 
Cc1nc2c(C(F)(F)F)cccc2c(O)c1C(=O)Nc1nccs1 | 4 mg/kg | 
C[C@H](N)c1nc2c(C(F)(F)F)cccc2c(O)c1C(=O)Nc1nccs1 | 30 mg/kg | ED50 [2, 6]: 7 mg/kg
O=C(Nc1ncco1)c1c(C(Cl)Cl)nc2c(C(F)(F)F)cccc2c1O | > 25 mg/kg | ED50 [3]: inactive
O=C(Nc1nccs1)c1c(C(Cl)Cl)nc2cc(Cl)ccc2c1O | > 100 mg/kg | 
CCC(O)c1nc2c(C(F)(F)F)cccc2c(O)c1C(=O)Nc1nccs1 (stereo in doubt; 91) |  | ED50 [2]: 0.5 mg/kg; ED50 [1]: 1.8 mg/kg
O=C(Nc1nccs1)c1c(C(F)(F)F)nc2c(F)cccc2c1O | 5 mg/kg | 
CCC(=O)OC(c1nc2c(C(F)(F)F)cccc2c(O)c1C(=O)Nc1nccs1)C(C)C (centres undefined) | > 100 mg/kg | ED50 [2, 6]: ≥ 5 mg/kg
CCC(OC(=O)C(C)(C)C)c1nc2c(C(F)(F)F)cccc2c(O)c1C(=O)Nc1nccs1 (centres undefined) |  | ED50 [2, 6]: 15 mg/kg
